From PubChem
Most compounds without a hit are left out; they make up all but 2.9% or so of the library.
TRPC4 agonist – activators of mouse TRPC4 channel, primary screen, Fluo4 calcium, HEK293 TRPC4beta/mu-opioid cells | Fluo4 calcium fluorescence; active compounds read high | B-score at 10 µM | 310,000 tested, 0.49% active | AID 2237, 2010;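 active = B-score above 5 SD of library B-scores, and initial fluorescence ratio not above library mean plus 5 SD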;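 also: positive B-score marks a calcium rise read as TRPC4 activation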
Target sequence (Q9QUQ5 whole entry, looked up): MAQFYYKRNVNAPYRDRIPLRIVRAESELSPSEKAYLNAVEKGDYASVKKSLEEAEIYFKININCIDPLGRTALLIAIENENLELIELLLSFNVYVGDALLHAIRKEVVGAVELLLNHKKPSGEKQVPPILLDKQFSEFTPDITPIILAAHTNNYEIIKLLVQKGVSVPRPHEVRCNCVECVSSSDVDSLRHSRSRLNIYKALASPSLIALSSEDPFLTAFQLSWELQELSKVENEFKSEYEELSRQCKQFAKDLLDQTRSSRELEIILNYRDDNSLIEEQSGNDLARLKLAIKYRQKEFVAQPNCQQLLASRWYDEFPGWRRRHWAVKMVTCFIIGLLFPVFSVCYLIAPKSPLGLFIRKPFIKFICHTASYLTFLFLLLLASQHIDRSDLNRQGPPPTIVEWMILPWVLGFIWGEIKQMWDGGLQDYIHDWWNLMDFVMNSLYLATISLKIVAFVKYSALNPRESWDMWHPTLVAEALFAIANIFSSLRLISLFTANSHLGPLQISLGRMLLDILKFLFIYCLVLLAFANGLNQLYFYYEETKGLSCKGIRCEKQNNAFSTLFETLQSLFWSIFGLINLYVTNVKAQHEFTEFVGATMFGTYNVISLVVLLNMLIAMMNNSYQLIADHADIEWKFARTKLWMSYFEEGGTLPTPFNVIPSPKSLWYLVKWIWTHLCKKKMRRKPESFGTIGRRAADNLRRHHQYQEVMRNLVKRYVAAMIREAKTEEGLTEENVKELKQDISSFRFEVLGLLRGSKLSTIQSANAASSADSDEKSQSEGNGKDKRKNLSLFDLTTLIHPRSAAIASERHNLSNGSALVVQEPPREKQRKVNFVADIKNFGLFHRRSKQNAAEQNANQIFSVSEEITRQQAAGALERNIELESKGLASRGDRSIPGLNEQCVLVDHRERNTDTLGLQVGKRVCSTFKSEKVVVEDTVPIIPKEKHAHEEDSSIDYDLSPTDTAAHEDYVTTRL
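Assay system: HEK293 stable line with TRPC4beta plus mu-opioid receptor. Times: dye 45 min RT, read 110 s. Measured by: kinetic Fluo4 calcium fluorescence. Measure: B score of integrated ratio. Controls: assay buffer as low control, maximal DAMGO as high control.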
TRPC6 act – mouse TRPC6 channel activators, primary screen, cell-based, HEK293, membrane potential dye. B-score at 10 µM. 310,000 tested, 0.13% active. HEK293-TRPC6 membrane potential dye fluorescence; active compounds read high;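 active = B-score of the integrated fluorescence ratio above library mean plus 3 SD, and starting fluorescence ratio within library mean plus 5 SD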;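 also: higher score means more depolarization so channel activation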
TRPC4 inh – inhibitors of mouse TRPC4 channel, primary screen, Fluo4 calcium, HEK293 TRPC4beta/mu-opioid cells | Short transient receptor potential channel 4 (Mus musculus), Q9QUQ5 | DAMGO-evoked Fluo4 calcium flux; active compounds read low | B-score at 10 µM | 300,000 tested, 0.39% active;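 active = B-score over 3 SD under the library average, no early fluorescence shift, positive overall ratio signal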
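Assay system: TRPC4beta/mu-opioid receptor HEK293 cell line; compound dosing: single concentration per test compound; detection: Fluo4 Ca2+ flux fluorescence; evaluation: per-well B score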
TRPC4 potent – positive allosteric modulators of TRPC4, primary screen, cell-based, mouse TRPC4beta, HEK293 mu-opioid, Fluo-4 calcium | Short transient receptor potential channel 4 (Mus musculus), Q9QUQ5 | DAMGO EC20, Fluo-4 Ca2+ flux; active compounds read high | B-score at 10 µM | 310,000 tested, 0.42% active;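 active = B-score of calcium response area above 5 SD of library B-scores, with initial fluorescence ratio within 5 SD of library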;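 also: B-score of integrated fluorescence ratio over time as area under calcium response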
TRPC6 inhibitor – mouse TRPC6 channel inhibitors, primary screen, cell-based, HEK293, membrane potential dye. ACh-evoked depolarization; active compounds read low. B-score at 10 µM. 310,000 tested, 1.1% active;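 active = B-score under library mean minus 3 SD, initial fluorescence not abnormally high, positive integrated signal ratio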;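 also: B-score derived from integrated fluorescence ratio over the kinetic read; more negative B-score means stronger inhibition of depolarization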
Kir21 block – inhibitors of mouse Kir2.1 inward-rectifier potassium channel; 310,000 tested, 0.85% active; HEK293-Kir2.1, FluxOR thallium flux fluorescence; active compounds read low; B-score at 10 µM;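 active = fluorescence ratio B-score at or below minus 3 SD of library scores, with starting-brightness B-score within 2 SD, cut at about -4.2 in these data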;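 also: channel flux triggered by added potassium and thallium sulfate stimulus; B-score of peak minus minimum fluorescence over baseline after thallium stimulus; more negative B-score means stronger Kir2.1 block with less thallium influx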
* marks the source's active call; other numbers are inactive results; i = inactive.

SMILES	TRPC4 agonist	TRPC6 act	TRPC4 inh	TRPC4 potent	TRPC6 inhibitor	Kir21 block
COc1ccccc1CNS(=O)(=O)c1ccc(Br)s1	i	i	i	i	i	-5*
C=CCn1c(SCC(=O)Nc2ccc(C(=O)OCC)cc2)nnc1-c1cccs1	i	i	i	i	i	-0.88
O=C1CC(=O)N(CCNc2ncc(C(F)(F)F)cc2Cl)C(=O)N1	i	i	i	i	i	0
CC(Nc1nc(N2CCNCC2)nc2ccccc12)c1ccccc1 (stereo not drawn)	103*	i	i	i	i	0.02
CC(Oc1ccc(Cl)cc1Cl)C(=O)NCCC1=CCCCC1 (stereo not drawn)	i	i	i	i	i	-7*
COc1ccc(S(=O)(=O)N2CCc3cc4c(cc3C2C)OCCCO4)cc1 (stereo not drawn)	i	i	i	i	i	-4.4*
COc1cc(OC)c(OC)cc1CN1CCN(Cc2ccc(SC)cc2)CC1	43*	i	i	i	i	-5.5*
O=C(CSc1c2c(nc3cc(Cl)ccc13)CCCC2)NCCCN1CCOCC1	i	i	i	i	i	-1.7
CC1CN(C(=O)CCC(=O)NCCc2ccccc2)c2ccccc2O1 (stereo not drawn)	i	i	i	i	i	-0.39
Cc1ccc(S(=O)(=O)N2CCN(C(=O)COC(=O)c3cnc(C)cn3)CC2)c(C)c1	i	i	i	i	i	-1.1
CNCCCOc1ccc2c(c1)CCC2	80*	i	i	20*	i	2.1
Cc1cccc(-n2ccnc2CN2CCC(CO)(Cc3ccccc3)CC2)c1	i	i	-7*	i	i	-0.48
NC(CCCCc1ccccc1)c1cccc2ccccc12 (stereo not drawn)	i	i	i	i	-7.9*	-11*
N#C/C(=C\c1cccc([N+](=O)[O-])c1)C(=O)NCC1CCCO1 (stereo not drawn)	i	i	i	12*	i	-0.89
CCOc1ccc(CCNC(=O)c2ccc3c(=O)[nH]c4c(C(=O)NC(C)C)sc(=S)n4c3c2)cc1	i	i	i	18*	i	0.86
COc1cc(CN2CCN(Cc3ccccc3C(F)(F)F)CC2)cc(OC)c1OC	i	i	i	i	i	0.04
Cc1oc(-c2ccc(Cl)cc2)nc1CS(=O)CC(=O)NCCCN1CC(C)CC(C)C1 (stereo not drawn)	54*	i	i	i	i	-1.1
CCC1CCCCN1CCCNC(=O)Cn1c2ccccc2c2nc(=O)cc(C)n21 (stereo not drawn)	i	i	i	i	i	1.9
c1ccc(-c2ccc(OCCCNC3CCCC3)cc2)cc1	i	i	i	i	i	-5.8*
COc1cc(OC)c(C2N(C)c3ccccc3N2C)cc1OC	i	i	-6*	i	i	-0.02
Cc1ccc(C2Cc3cc(O)c(O)cc3CN2)cc1 (stereo not drawn)	i	i	i	i	i	-7.5*
Cc1[nH]c2ccccc2c1SCCN	i	i	i	i	i	0.93
O=C(CSc1nnc(-c2cccnc2)n1Cc1ccco1)c1ccc(Br)cc1	i	i	i	i	i	-5.9*
CCCCC(=O)NNC(=S)NC(=O)c1ccc([N+](=O)[O-])cc1	i	i	i	i	i	0.52
COc1ccc(S(=O)(=O)N2CCCC2CNC(=O)C(=O)NCc2ccccn2)cc1 (stereo not drawn)	i	i	i	i	i	1.2
SMILES	TRPC4 agonist	TRPC6 act	TRPC4 inh	TRPC4 potent	TRPC6 inhibitor	Kir21 block
CC(C)(C)NCC(O)CON=C1c2ccccc2-c2ccccc21 (stereo not drawn)	i	i	i	10*	i	-2
O=C(CSCc1ccc(Br)cc1)NCCc1ccccc1	i	i	i	i	i	-4.8*
O=S(=O)(c1ccc(Br)cc1)N1CCCc2ccccc21	i	i	i	i	i	-4.9*
CCn1c(-c2ccc(N)cc2)nc2ccccc21	71*	i	i	i	i	-0.3
Fc1ccc(CNc2ccc(N3CCN(Cc4ccccc4)CC3)cc2)cc1	i	i	i	i	i	-7.1*
CN(C)C(CNC(=S)Nc1ccc(F)cc1)c1cccnc1 (stereo not drawn)	80*	i	i	i	i	0.8
CCOC(=O)CC(NC(=O)c1cc2cc(Cl)cc(Cl)c2oc1=O)c1cccc([N+](=O)[O-])c1 (stereo not drawn)	i	i	i	21*	i	0.08
O=C(CC1CCCCC1)NCc1nc(-c2ccccc2)no1	i	i	i	i	i	0.43
O=C(Nc1nc2ccccc2[nH]1)NC1CCCCC1	i	i	i	i	i	-0.81
CC(C)c1nc2oc3c(N(C)CCO)ncnc3c2c2c1CCC2	i	i	i	i	i	-0.3
Cc1ccc(S(=O)(=O)NNc2ccccc2)cc1	i	i	i	i	i	-1.3
CCCOc1ccc(S(=O)(=O)NCCN2CCOCC2)c2ccccc12	i	i	i	i	i	-4.4*
CCc1cccc(C)c1NC(=O)CSc1nnc(C)o1	i	i	i	i	i	0.11
CCOc1ccc(S(N)(=O)=O)cc1-c1nc2c(C(C)(C)C)nn(C)c2c(=O)[nH]1	i	i	i	i	i	0.41
CCN1CCN(c2ccc(S(=O)(=O)N3CCCCC3)cc2NC(=O)c2cc3ccccc3o2)CC1	i	i	i	18*	i	0.83
O=C(Nc1cccc2cccnc12)c1ccc(Cl)cc1	i	i	i	i	i	-0.22
Cc1cccc(N2CCN(CC(=O)Nc3nccs3)CC2)c1C	i	13*	i	i	-5.6*	0.78
CC(C)c1ccc(/C=C(\c2nc3ccccc3[nH]2)S(=O)(=O)c2ccccc2)cc1	i	i	i	i	i	-0.22
COc1ccc(NC(=O)CCN2CCN(C/C=C/c3ccccc3)CC2)cc1	i	i	i	i	i	-0.29
CN(CCN1CCOCC1)Cc1nc(-c2ccccc2)no1	i	i	i	i	i	3.5
